{"source": "PubChem BioAssay AID1517", "about": "(The Scripps Research Institute Molecular Screening Center, 2009)", "note": "Some of the results follow. Values without a mark were called inactive. Activity calls are given as the source filed them.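 The calls were made as follows: active = percent inhibition of p97 ATPase above a set limit, the primary screen's mean plus 3 SD (cut at about 15% in these data); inactive = the rest.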"}
{"molecular_target": "Transitional endoplasmic reticulum ATPase (Homo sapiens) (UniProt P55072)", "sequence (P55072 whole entry, looked up)": "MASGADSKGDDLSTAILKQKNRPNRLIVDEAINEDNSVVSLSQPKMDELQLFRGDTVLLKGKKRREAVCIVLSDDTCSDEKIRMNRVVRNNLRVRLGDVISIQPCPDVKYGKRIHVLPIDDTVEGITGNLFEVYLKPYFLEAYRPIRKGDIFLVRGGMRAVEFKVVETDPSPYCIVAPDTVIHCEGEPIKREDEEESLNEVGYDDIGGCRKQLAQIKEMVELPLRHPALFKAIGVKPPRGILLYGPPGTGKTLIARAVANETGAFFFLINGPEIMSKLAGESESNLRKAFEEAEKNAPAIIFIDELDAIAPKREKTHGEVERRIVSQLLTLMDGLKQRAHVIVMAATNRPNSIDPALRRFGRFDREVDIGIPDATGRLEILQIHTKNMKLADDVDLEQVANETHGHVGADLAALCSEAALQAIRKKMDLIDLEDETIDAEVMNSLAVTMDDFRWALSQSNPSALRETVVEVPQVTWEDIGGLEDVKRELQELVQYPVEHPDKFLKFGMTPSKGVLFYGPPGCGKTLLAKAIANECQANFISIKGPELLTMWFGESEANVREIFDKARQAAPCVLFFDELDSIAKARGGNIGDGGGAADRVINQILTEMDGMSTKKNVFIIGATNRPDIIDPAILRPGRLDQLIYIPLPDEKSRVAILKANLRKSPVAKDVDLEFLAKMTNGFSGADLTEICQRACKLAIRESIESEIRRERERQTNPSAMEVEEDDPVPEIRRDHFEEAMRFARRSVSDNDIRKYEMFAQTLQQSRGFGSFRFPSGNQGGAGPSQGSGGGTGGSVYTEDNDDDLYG", "assay": "p97 ATPase inhibitors, retest, confirmation, biochemical (AID 1517);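 also: 0% = DMSO wells and 100% = wells lacking p97 protein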", "details": "recombinant p97 ATPase, Kinase-Glo ATP luminescence; at 8 µM; hits give high values", "in_short": "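system = recombinant p97 ATPase | medium = Tris/MgCl2/EDTA/DTT buffer, pH 8.0 | compound dosing = one dose, 8 µM nominal final | timing = 30 min preincubation at 25 °C plus 3 h with ATP | measured by = Kinase-Glo luminescence | evaluation = percent ATPase inhibition | controls = DMSO and no-p97 controls | repeats = triplicate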"}
{"smiles": "CCOC(=O)N1CCC(c2cc(=O)n(-c3ccccc3)[nH]2)CC1", "inhibition": "7.34%"}
{"smiles": "Cc1ccc2c(c1)NCC(C(=O)NC1CCC(C)CC1)O2", "note": "(stereo not drawn)", "inhibition": "4.67%"}
{"smiles": "CC(=O)N1CCc2cc(Br)cc(S(=O)(=O)CCC(=O)Nc3c(C)n(C)n(-c4ccccc4)c3=O)c21", "inhibition": "2.71%"}
{"smiles": "O=C(/C=C/c1ccc(Cl)c([N+](=O)[O-])c1)c1ccc(O)cc1", "inhibition": "10.9%"}
{"smiles": "[O-][n+]1onc2c1CCc1[nH]c(-c3ccccc3)nc1-2", "inhibition": "39.8% (active)"}
{"smiles": "CCOc1c(Br)cc(/C=C2\\C(=O)N(CCC#N)N=C2C)cc1OC", "inhibition": "6.06%"}
{"smiles": "Nc1ccc2nc3c(=O)[nH]c(=S)[nH]c3nc2c1", "inhibition": "25.4% (active)"}
{"smiles": "O=C(OCC1O[C@@H](OC(=O)c2cc(O)c(O)c(O)c2)[C@@H](OC(=O)c2cc(O)c(O)c(O)c2)[C@@H](OC(=O)c2cc(O)c(O)c(O)c2)[C@@H]1OC(=O)c1cc(O)c(O)c(O)c1)c1cc(O)c(O)c(O)c1", "note": "(stereo partly drawn)", "inhibition": "59.8% (active)"}
{"smiles": "CCN(CC)CCNC(=O)CCCCCn1c(=O)[nH]c2cc(C(=O)OC)ccc2c1=O", "inhibition": "2.31%"}
{"smiles": "Cc1[nH][nH]c(=O)c1C(c1ccc(-c2ccc(Cl)cc2)o1)c1c(C)[nH][nH]c1=O", "inhibition": "9.11%"}
{"smiles": "CC(C(=O)O)n1cnc2sc3c(c2c1=O)CCCC3", "note": "(stereo not drawn)", "inhibition": "6.68%"}
{"smiles": "COc1ccc(Cl)cc1C(=O)NNC(=O)c1nc2nc(C)cc(C)n2n1", "inhibition": "20.8% (active)"}
{"smiles": "Clc1ccc(C2=CSC3=Nc4cccc5cccc(c45)N23)cc1", "inhibition": "2.9%"}
{"smiles": "N=C1C(c2nc3ccccc3s2)=C(O)CN1NC(=O)c1ccc([N+](=O)[O-])cc1", "inhibition": "37.1% (active)"}
{"smiles": "NC(N)=N/N=C/c1ccc(OCc2ccc(Cl)cc2Cl)cc1", "inhibition": "37.7% (active)"}
{"smiles": "CC1CCCN(C(C(=O)Nc2ccc(C(C)C)cc2)c2ccc3c(c2)OCO3)C1", "note": "(stereo not drawn)", "inhibition": "-0.84%"}
{"smiles": "C=CCn1c(N)c(C(=O)OCC(C)C)c2nc3ccccc3nc21", "inhibition": "18.1% (active)"}
{"smiles": "CCN1C(=O)/C(=C2/Sc3ccccc3N2CCCS(=O)(=O)O)SC1=S", "inhibition": "4.27%"}
{"smiles": "COc1ccccc1C1C(C#N)=C(N)Oc2c1c(-c1ccccc1)nn2-c1ccccc1", "note": "(stereo not drawn)", "inhibition": "1.04%"}
{"smiles": "N#Cc1c(N2CCCCC2)nc(N)c2c(N)nc(SCC(=O)O)cc12", "inhibition": "46% (active)"}
{"smiles": "COc1ccc(-c2cc(-c3ccc(N)cc3)nc(N)c2C#N)cc1OC", "inhibition": "19.8% (active)"}
{"smiles": "O=C(NNC(=S)Nc1ccccc1)c1cccc(S(=O)(=O)N2CCOCC2)c1", "inhibition": "3.56%"}
{"smiles": "Cc1cc(C)c2cc(CN(Cc3nnnn3Cc3ccc(F)cc3)C3CCCC3)c(=O)[nH]c2c1", "inhibition": "4.43%"}
{"smiles": "C=CCn1c(=S)[nH]c2scc(-c3ccco3)c2c1=O", "inhibition": "13.5%"}
{"smiles": "Oc1c(Cl)cc(Cl)c(Cl)c1Cc1c(O)c(Cl)cc(Cl)c1Cl", "inhibition": "73.9% (active)"}
{"smiles": "CCN(c1ccccc1)S(=O)(=O)c1ccc(N)cc1", "inhibition": "1.51%"}
{"smiles": "CCC(C)NC(=O)CSC1=Nc2ccccc2C2=NC(CCC(=O)NCc3ccco3)C(=O)N12", "note": "(stereo not drawn)", "inhibition": "4.93%"}
{"smiles": "N#CC1=C(N)Oc2[nH]c(=S)[nH]c(=O)c2C12C(=O)Nc1ccccc12", "note": "(stereo not drawn)", "inhibition": "25.8% (active)"}
{"smiles": "Cc1no[n+]([O-])c1COc1ccccc1/C=C1\\NC(=S)NC1=O", "inhibition": "39.9% (active)"}
{"smiles": "COc1ccc(-c2[nH]ncc2/C=N/NC(=O)c2cc(Br)ccc2O)c(OC)c1", "inhibition": "25.7% (active)"}
{"smiles": "COc1ccc2c(c1)C(=C(C#N)C#N)C(=O)N2CCc1ccccc1", "inhibition": "19.5% (active)"}
{"smiles": "Oc1c(C=Nc2cccc3nsnc23)ccc2ccccc12", "inhibition": "4.01%"}
{"smiles": "O=C(c1[nH]ncc1-c1ccc(Cl)cc1)C1CO1", "note": "(stereo not drawn)", "inhibition": "12.5%"}
